A selection: hits, their analogues and other compounds. The true share with any hit is near 11%.
S1P1 ag pot: S1P1 agonists and agonism potentiators, primary screen, cell-based, primary and confirmation screens, CRE-bla reporter. 0.57% of 56,000 active. activation, % at 9.5 µM. Sphingosine 1-phosphate receptor 1 (Homo sapiens), P21453. S1P1 CRE-bla cells, forskolin, beta-lactamase FRET, potentiator mode; S1P1 agonist co-added at EC20, 2 nM; 100% = saturating reference agonist, 0% = basal;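 active = activation above a cutoff set at the mean activation of all tested compounds plus 3 SD, cut at about 54% in these data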;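 also: forskolin at 4 µM as EC80 and the EC20 agonist is SEW2871; 100% = SEW2871 at its EC100 plus forskolin at EC80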
M1 antagonist: antagonists of rat M1 muscarinic receptor. CHO-M1 cells, Fluo-4 calcium, ACh EC80 antagonist mode; active compounds read low. B-score at 10 µM. 3.4% of 64,000 active. AID 628, 2007;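 active = calcium fluorescence response, raw or row-and-column corrected B-score, differing from the plate sample mean either way at a set confidence level, mostly lower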
M1 agonist: M1 muscarinic receptor agonists, primary screen, CHO-M1 cells, Fluo-4 calcium, agonist mode | Muscarinic acetylcholine receptor M1 | Fluo-4 calcium fluorescence; active compounds read high | 3% of 64,000 active | AID 626, 2007 | B-score at 10 µM;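 active = fluorescence rise, raw or as B-score row- and column-corrected plate score, outside the 99.7% band of its plate's samples, either direction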
D1 mod: D1 CRE-luciferase signal change, two-sided – cell-based, HEK293 D1, dopamine EC30, D1 allosteric modulator project, primary screen | D(1A) dopamine receptor (Homo sapiens), P21728 | AID 641, 2007 | B-score at 10 µM | dopamine EC30 potentiation; actives deviate in either direction | 5.9% of 58,000 active;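 active = luminescence count or its row- and column-corrected plate score outside the 99.7% band of the plate's sample wells, on either side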
S1P3 ag: human S1P3 receptor agonists, primary screen, cell-based, primary and confirmation, NFAT-BLA reporter | AID 373, 2006 | activation, % at 4.5 µM | Sphingosine 1-phosphate receptor 3 (Homo sapiens), Q99500 | S1P3 NFAT-BLA reporter cells, agonism, FRET ratio; relative to 1 µM S1P, basal subtracted | 0.1% of 60,000 active;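 active = activation above the screen-wide mean plus 3 SD, cut at about 4.5% in these data, passing the limit was not always enough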
Target sequence (Q99500 whole entry, looked up): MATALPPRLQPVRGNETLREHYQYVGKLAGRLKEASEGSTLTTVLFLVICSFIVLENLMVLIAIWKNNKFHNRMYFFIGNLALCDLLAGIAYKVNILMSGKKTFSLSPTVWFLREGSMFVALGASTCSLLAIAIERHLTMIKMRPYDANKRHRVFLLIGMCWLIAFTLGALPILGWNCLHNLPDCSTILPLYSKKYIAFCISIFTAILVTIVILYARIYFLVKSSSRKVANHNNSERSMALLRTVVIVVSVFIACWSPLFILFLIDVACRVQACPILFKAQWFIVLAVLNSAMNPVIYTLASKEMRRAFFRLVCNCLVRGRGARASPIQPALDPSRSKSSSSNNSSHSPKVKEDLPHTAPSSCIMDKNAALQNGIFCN
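Assay system: CHO cells stably expressing human S1P3, Gα16 and NFAT-β-lactamase reporter. Timing: overnight plating, 4 h compound 37 °C, 2 h substrate RT. Signal: β-lactamase FRET emission ratio 460/535 nm. Measure: percent activation versus median 1 µM S1P response, basal-subtracted, per plate. Repeats: primary screen single test, confirmation screen in triplicate.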
TNAP act mid DEA: human TNAP enzyme activators, primary screen, biochemical, luminescent, intermediate phosphate acceptor level. Alkaline phosphatase, tissue-nonspecific isozyme (Homo sapiens), P05186. purified TNAP, CDP-star luminescence, 100 mM DEA, 30 min; active compounds read high; scale: 0 levamisole-inhibited, 1 vehicle-only enzyme. activation factor at 20 µM. 64,000 tested, under 10 active. AID 813, 2007;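 active = activation factor of at least 2 at 20 µM, relative to controls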
D1 PAM confirm: D1 receptor positive allosteric modulators, retest, confirmation, cell-based, HEK293 D1, CRE-luciferase, duplicate | dopamine EC30 potentiation; active compounds read high | AID 642, 2007 | 88% of 2,200 active | luminescence at 10 µM | shares compounds with D1 mod;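 active = luminescence in either of two replicates above the same-plate mean plus 3 SD of the low-dose dopamine control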
D1 ag no DA: D1 receptor agonism without dopamine, confirmation, mechanism study for D1 allosteric modulator project, cell-based, HEK293 D1, CRE-luciferase, secondary assay 1 | shares compounds with D1 mod | luminescence, no dopamine; active compounds read high | luminescence at 10 µM | 0.8% of 1,900 active; in the data active = luminescence above about 3900
Isoprot counter: isoproterenol response counter-screen activity for D1 modulators; AID 647; HEK293 D1 CRE-luciferase, isoproterenol EC30 counter-screen; active compounds read high; 63% of 2,200 active; luminescence at 10 µM; shares compounds with D1 mod;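 active = luminescence in either replicate above plate mean of wells with a partly effective reference agonist dose plus 3 SD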;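 also: isoproterenol raises cAMP through native beta-adrenoceptor Gs so signal bypasses D1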
Starred values were filed as active, the others as inactive; . = no result given.

SMILES | S1P1 ag pot | M1 antagonist | M1 agonist | D1 mod | S1P3 ag | TNAP act mid DEA | D1 PAM confirm | D1 ag no DA | Isoprot counter
CN1C(=O)C2(C(C#N)=C(N)Oc3c2oc(CO)cc3=O)c2ccccc21 (stereo not given) | . | -0.4 | -0.49 | 8.9* | -1 | 1 | 5568 | 1636 | 2384
COc1ncnc2c1N[C@@](C)(O)c1c(F)c(F)c(F)c(F)c1S2 | -23 | 0.25 | 1.7 | 5.7* | -1 | 1 | 8300* | 1556 | 2644
O=C(CSc1nnc2scc(-c3ccccc3)n12)NCc1ccc2c(c1)OCO2 | -30 | . | . | 7.1* | -1 | 0.9 | 15400* | 1784 | 4680*
CCOC(=O)c1[nH]c(C)c(C(=O)c2cc(F)ccc2F)c1C | -8 | -0.36 | 0.19 | 5.7* | -1 | 0.9 | 8492* | 1728 | 5416*
COc1cccc(/C(O)=C2/C(=O)C(=O)N(CCN3CCOCC3)C2c2cccs2)c1 (stereo not given) | . | 1 | 0.28 | 0.51 | . | 0.9 | . | . | .
COc1ccc(N(C(=O)c2ccco2)S(=O)(=O)c2cccs2)cc1 | . | -0.28 | -0.032 | 7.5* | -1 | 0.9 | 14396* | 1668 | 4772*
O=C1CC(N(Cc2ccco2)C(=O)Nc2ccc(F)cc2)C(=O)N1c1ccc(F)cc1 (stereo not given) | . | 0.45 | 0.62 | -0.25 | -1 | 1 | . | . | .
CCCc1[nH]nc2c1C(c1cccnc1)C(C#N)=C(N)O2 (stereo not given) | -21 | 0.66 | 0.21 | 6.7* | -2 | 0.9 | 3948 | 1664 | 2336
COc1ccc(-c2cc(C(=O)N3CCN(Cc4ccccc4)CC3)no2)cc1OC | -5 | 0.063 | -0.91 | 0.55 | -1 | 0.8 | . | . | .
CCCCC(=O)NC(Nc1cc(C)ccn1)(C(=O)OCC)C(F)(F)F (stereo not given) | -21 | 0.41 | 1.2 | 0.32 | -1 | 1 | . | . | .
CCOc1cc(-c2c(C)c(CC)nc(N)c2C#N)ccc1O | -13 | 0.61 | -0.054 | 1.9* | -1 | 0.9 | 10600* | 1960 | 3752*
CCCc1nc2sc3c(SCC(=O)NCc4ccco4)ncnc3c2c2c1CCC2 | . | -0.39 | -0.54 | 5.3* | . | 0.8 | 8768* | 1628 | 4012
CS(=O)(=O)c1sc2nc(-c3cccs3)cc(-c3ccccc3)c2c1N | 40 | 0.96 | -1.3 | 5.1* | 0 | 0.9 | 15760* | 1468 | 2904
O=C1CC(=O)N(c2ccccc2)c2ccccc21 | 1 | -0.93 | -0.83 | -0.39 | -1 | 1 | . | . | .
CSc1nc2oc3c(c2c2nncn12)CC(C)(C)SC3 | -14 | -0.012 | 0.03 | 5.7* | 0 | 0.9 | 9128* | 1480 | 2700
NC(=O)c1ccccc1NC(=O)CS(=O)(=O)Cc1ccccc1 | -13 | 0.66 | -0.51 | . | -1 | 1 | . | . | .
COC(=O)c1cc(CSc2nnc(NC3CCCCC3)s2)oc1C | 21 | -1.2 | 0.9 | 10* | -1 | 1 | 10504* | 1400 | 2860*
O=C(CN1C(=O)c2cccc3cccc1c23)NCc1ccc2c(c1)OCO2 | 2 | 0.35 | -0.76 | 0.046 | -1 | 0.9 | . | . | .
CC(=O)NC1CC2CCCC(C1)N2S(=O)(=O)c1ccccc1 (stereo not given) | . | . | . | 5.5* | . | 0.9 | 5928 | 1484 | 4360
CCOC(=O)c1oc2ccccc2c1NC(=O)C1CCCCC1 | -19 | 0.00096 | 0.35 | 9.5* | 0 | 0.6 | 15764* | . | 3664*
CCCc1nn(C)c2c1C(c1ccncc1)C(C#N)=C(N)O2 (stereo not given) | -1 | -0.015 | 0.45 | -1.6 | 0 | 0.9 | . | . | .
Cc1ccc(C)c(OCCOCCN2CCOCC2)c1 | -9 | 0.5 | -0.48 | -1.4 | -1 | 1 | . | . | .
CCOC(=O)CCSc1nnc(-c2cccnc2)n1-c1ccccc1OC | 3 | -0.83 | -0.55 | -1.2 | 2 | 0.9 | . | . | .
Cc1ccc2c(c1)-c1c(ssc1=S)C(C)(C)N2C(=O)CSc1nncn1C | 6 | -1 | -0.51 | 3.8* | -1 | 0.8 | 11288* | 1508 | 5168
CCOC(=O)c1c(C2CC2)csc1NC(C)=O | . | 0.57 | 2.3 | 4.9* | 0 | 0.9 | 9548* | 1704 | 3168
SMILES | S1P1 ag pot | M1 antagonist | M1 agonist | D1 mod | S1P3 ag | TNAP act mid DEA | D1 PAM confirm | D1 ag no DA | Isoprot counter
Cc1ccn(C(=O)c2ccc(NC(=O)C3CCCCC3)cc2)n1 | -13 | -0.76 | -1.3 | 0.1 | 2 | 0.9 | . | . | .
COc1ccc(C2C(=O)N(C3CCCCC3)CC(=O)N2Cc2ccco2)cc1 (stereo not given) | . | -0.94 | 0.69 | -0.038 | . | 1 | . | . | .
COc1ccc2cc3cc(C(=O)NCC4COc5ccccc5O4)oc3nc2c1 (stereo not given) | -4 | 0.8 | 0.54 | 0.09 | 0 | 0.9 | . | . | .
CCOc1ccccc1NC(=O)Cn1nnc(-c2ccc(OCC)c(OCC)c2)n1 | -11 | 0.12 | -0.91 | 29* | -1 | 0.9 | 19636* | 1656 | 6380*
Cc1noc(C)c1COC(=O)c1ccccc1Oc1ccccc1 | -8 | -0.055 | 0.96 | 6.1* | 1 | 0.8 | 8776* | 1556 | 3864*
O=C(NCCCN1CCN(c2cccc(Cl)c2)CC1)c1ccc(N2CCCC2=O)cc1 | . | -0.0049 | 0.7 | . | . | 0.9 | . | . | .
COc1ccc(-n2nc3c(c2NC(=O)C2CCCC2)CS(=O)C3)cc1 (stereo not given) | 5 | -0.51 | 0.62 | . | -2 | 0.9 | . | . | .
c1csc(Cc2nn3c(-c4n[nH]c5c4CCC5)nnc3s2)c1 | -42 | -0.52 | 0.47 | 3.4* | -1 | 1.1 | 8576* | 1600 | 3740*
N#CC1=C(N)S[C@H](C(=O)C23CC4CC(CC(C4)C2)C3)[C@H]1c1ccncc1 | -14 | -0.095 | -0.22 | 12* | -1 | 0.9 | 12784* | 1676 | 5388*
CCC(Sc1nc2n[nH]c(C)c2c(=N)n1-c1cc(Cl)ccc1C)C(=O)N1CCOCC1 (stereo not given) | -44 | 0.26 | -0.028 | 6.4* | -1 | 0.8 | 12280* | 1844 | 6516*
